These molecules were tested against Somatostatin receptor (assay: Antagonism of in vitro SRIF inhibition of GH release in rat in vitro pituitary cell assay). Conditions: pituitary gland cell.
Assay type: functional, cell-based
In short: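 Dispersed adult male rat anterior pituitary cells (trypsin/DNase), about 200 000 cells/well, cultured 4–5 days at 37 °C. GH measured by double-antibody RIA. IC50 versus SRIF, mean ± SEM of n dose–response curves.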

Structure (SMILES)	IC50
CC(C)[C@H]1NC(=O)[C@H](CCCCN)NC(=O)[C@@H](Cc2c[nH]c3ccccc23)NC(=O)[C@H](Cc2cccnc2)NC(=O)[C@@H](NC(=O)[C@@H](N)Cc2ccc(I)cc2)CSSC[C@H](C(=O)N[C@@H](Cc2ccc(I)cc2)C(N)=O)NC1=O	0.004 µM
CC(C)[C@H]1NC(=O)[C@H](CCCCN)NC(=O)[C@@H](Cc2c[nH]c3ccccc23)NC(=O)[C@H](Cc2cccnc2)NC(=O)[C@@H](NC(=O)[C@@H](N)Cc2ccc(C#N)cc2)CSSC[C@H](C(=O)N[C@@H](Cc2ccc(C#N)cc2)C(N)=O)NC1=O	0.051 µM
CC(C)[C@H]1NC(=O)[C@H](CCCCN)NC(=O)[C@@H](Cc2c[nH]c3ccccc23)NC(=O)[C@H](Cc2cccnc2)NC(=O)[C@@H](NC(=O)[C@@H](N)Cc2cccc(F)c2)CSSC[C@H](C(=O)N[C@@H](Cc2cccc(F)c2)C(N)=O)NC1=O	0.077 µM
CC(C)[C@H]1NC(=O)[C@H](CCCCN)NC(=O)[C@@H](Cc2c[nH]c3ccccc23)NC(=O)[C@H](Cc2cccnc2)NC(=O)[C@@H](NC(=O)[C@@H](N)Cc2ccc(F)cc2)CSSC[C@H](C(=O)N[C@@H](Cc2ccc(F)cc2)C(N)=O)NC1=O	0.087 µM
NCCCC[C@@H]1NC(=O)[C@@H](Cc2c[nH]c3ccccc23)NC(=O)[C@H](Cc2cccnc2)NC(=O)[C@@H](NC(=O)[C@@H](N)Cc2ccc3ccccc3c2)CSSC[C@@H](C(=O)N[C@@H](Cc2ccc3ccccc3c2)C(N)=O)NC(=O)CNC1=O	1.51 µM
CC(C)[C@H]1NC(=O)[C@H](CCCCN)NC(=O)[C@@H](Cc2c[nH]c3ccccc23)NC(=O)[C@H](Cc2cccnc2)NC(=O)[C@@H](NC(=O)[C@@H](N)Cc2ccc3ccccc3c2)CSSC[C@H](C(=O)N[C@H](C(N)=O)C(c2ccccc2)c2ccccc2)NC1=O	0.091 µM
CC(C)[C@H]1NC(=O)[C@H](CCCCN)NC(=O)[C@@H](Cc2c[nH]c3ccccc23)NC(=O)[C@H](Cc2cccnc2)NC(=O)[C@@H](NC(=O)[C@@H](N)Cc2c(F)c(F)c(F)c(F)c2F)CSSC[C@H](C(=O)N[C@@H](Cc2c(F)c(F)c(F)c(F)c2F)C(N)=O)NC1=O	0.292 µM
C[C@@H]1NC(=O)[C@H](CCCCN)NC(=O)[C@@H](Cc2c[nH]c3ccccc23)NC(=O)[C@H](Cc2cccnc2)NC(=O)[C@@H](NC(=O)[C@@H](N)Cc2ccc3ccccc3c2)CSSC[C@@H](C(=O)N[C@@H](Cc2ccc3ccccc3c2)C(N)=O)NC1=O	0.425 µM
CC(C)[C@H]1NC(=O)[C@H](CCCCN)NC(=O)[C@@H](Cc2c[nH]c3ccccc23)NC(=O)[C@H](Cc2ccccn2)NC(=O)[C@@H](NC(=O)[C@@H](N)Cc2c(F)c(F)c(F)c(F)c2F)CSSC[C@H](C(=O)N[C@@H](Cc2c(F)c(F)c(F)c(F)c2F)C(N)=O)NC1=O	0.765 µM
CC(C)[C@H]1NC(=O)[C@H](CCCCN)NC(=O)[C@@H](Cc2c[nH]c3ccccc23)NC(=O)[C@H](Cc2cccnc2)NC(=O)[C@@H](NC(=O)[C@@H](N)Cc2ccccc2F)CSSC[C@H](C(=O)N[C@@H](Cc2ccccc2F)C(N)=O)NC1=O	0.114 µM
CC(C)[C@H]1NC(=O)[C@H](CCCCN)NC(=O)[C@@H](Cc2c[nH]c3ccccc23)NC(=O)[C@H](Cc2c[nH]cn2)NC(=O)C(NC(=O)[C@@H](N)Cc2ccccc2F)CSSCC(C(=O)N[C@@H](Cc2ccccc2F)C(N)=O)NC1=O (stereo in doubt)	0.393 µM
CC(C)[C@@H]1NC(=O)[C@H](CCCCN)NC(=O)[C@@H](Cc2c[nH]c3ccccc23)NC(=O)[C@H](Cc2ccc(O)c(I)c2)NC(=O)C(NC(=O)[C@@H](N)Cc2ccc3ccccc3c2)CSSCC(C(=O)N[C@@H](Cc2ccc3ccccc3c2)C(N)=O)NC1=O (stereo in doubt)	0.02 µM
CC(C)[C@H]1NC(=O)[C@H](CCCCN)NC(=O)[C@@H](Cc2c[nH]c3ccccc23)NC(=O)[C@H](Cc2c[nH]cn2)NC(=O)C(NC(=O)[C@@H](N)Cc2c(F)c(F)c(F)c(F)c2F)CSSCC(C(=O)N[C@@H](Cc2c(F)c(F)c(F)c(F)c2F)C(N)=O)NC1=O (stereo in doubt)	2.41 µM

The remaining lines, values ahead:

IC50	Structure (SMILES)
2.11 µM	CC[C@H](C)[C@H]1NC(=O)[C@H](CCCCN)NC(=O)[C@@H](Cc2c[nH]c3ccccc23)NC(=O)[C@H](Cc2ccc(O)cc2)NC(=O)[C@@H](NC(=O)[C@@H](N)Cc2ccc(-c3ccccc3)cc2)CSSC[C@@H](C(=O)N[C@@H](Cc2ccc(-c3ccccc3)cc2)C(N)=O)NC1=O
0.15 µM	CC(C)[C@H]1NC(=O)[C@H](CCCCN)NC(=O)[C@@H](Cc2c[nH]c3ccccc23)NC(=O)[C@H](Cc2cccnc2)NC(=O)[C@@H](NC(=O)[C@@H](N)Cc2ccc3ccccc3c2)CSSC[C@H](C(=O)N[C@@H](Cc2ccc(F)cc2)C(N)=O)NC1=O
0.048 µM	CC(C)C[C@@H]1NC(=O)[C@H](CCCCN)NC(=O)[C@@H](Cc2c[nH]c3ccccc23)NC(=O)[C@H](Cc2cccnc2)NC(=O)[C@@H](NC(=O)[C@@H](N)Cc2ccc3ccccc3c2)CSSC[C@@H](C(=O)N[C@@H](Cc2ccc3ccccc3c2)C(N)=O)NC1=O
0.074 µM	CC(C)[C@H]1NC(=O)[C@H](CCCCN)NC(=O)[C@@H](Cc2c[nH]c3ccccc23)NC(=O)[C@H](Cc2cccnc2)NC(=O)[C@@H](NC(=O)[C@H](N)Cc2ccc(F)cc2)CSSC[C@H](C(=O)N[C@H](Cc2ccc(F)cc2)C(N)=O)NC1=O
0.015 µM	CC(C)[C@H]1NC(=O)[C@H](CCCCN)NC(=O)[C@@H](Cc2c[nH]c3ccccc23)NC(=O)[C@H](Cc2cccnc2)NC(=O)[C@@H](NC(=O)[C@@H](N)Cc2ccc3ccccc3c2)CSSC[C@H](C(=O)N[C@@H](Cc2ccc3ccccc3c2)C(N)=O)NC1=O
0.0065 µM	CC(C)[C@H]1NC(=O)[C@H](CCCCN)NC(=O)[C@@H](Cc2c[nH]c3ccccc23)NC(=O)[C@H](Cc2cccnc2)NC(=O)[C@@H](NC(=O)[C@@H](N)Cc2ccc(F)cc2)CSSC[C@H](C(=O)N[C@@H](Cc2ccc3ccccc3c2)C(N)=O)NC1=O
0.0026 µM	CC(C)[C@H]1NC(=O)[C@H](CCCCN)NC(=O)[C@@H](Cc2c[nH]c3ccccc23)NC(=O)[C@H](Cc2cccnc2)NC(=O)[C@@H](NC(=O)[C@@H](N)Cc2ccc(Cl)cc2)CSSC[C@H](C(=O)N[C@@H](Cc2ccc3ccccc3c2)C(N)=O)NC1=O
0.0027 µM	CC(C)[C@H]1NC(=O)[C@H](CCCCN)NC(=O)[C@@H](Cc2c[nH]c3ccccc23)NC(=O)[C@H](Cc2cccnc2)NC(=O)[C@@H](NC(=O)[C@@H](N)Cc2ccc(Br)cc2)CSSC[C@H](C(=O)N[C@@H](Cc2ccc(Br)cc2)C(N)=O)NC1=O
0.0014 µM	C[C@@H](O)[C@@H]1NC(=O)[C@H](CCCCN)NC(=O)[C@@H](Cc2c[nH]c3ccccc23)NC(=O)[C@H](Cc2ccccc2)NC(=O)[C@@H](NC(=O)[C@@H](N)Cc2ccc(Cl)cc2)CSSC[C@@H](C(=O)N[C@@H](Cc2ccc3ccccc3c2)C(N)=O)NC1=O
0.003 µM	CC(C)[C@H]1NC(=O)[C@H](CCCCN)NC(=O)[C@@H](Cc2c[nH]c3ccccc23)NC(=O)[C@H](Cc2cccnc2)NC(=O)[C@@H](NC(=O)[C@@H](N)Cc2ccc(Cl)cc2)CSSC[C@H](C(=O)N[C@@H](Cc2ccc(Cl)cc2)C(N)=O)NC1=O
0.0027 µM	C[C@@H](O)[C@@H]1NC(=O)[C@H](CCCCN)NC(=O)[C@@H](Cc2c[nH]c3ccccc23)NC(=O)[C@@H](Cc2ccccn2)NC(=O)C(NC(=O)[C@@H](N)Cc2ccc(Cl)cc2)CSSCC(C(=O)N[C@@H](Cc2ccc3ccccc3c2)C(N)=O)NC1=O (stereo in doubt)
